S100A4 inh HTS: S100A4-myosin IIA interaction inhibition. S100A4/TAMRA-MyoIIA peptide fluorescence polarization. inhibition, % at 10.7 µM. hit rate 0.14% among 360,000. AID 652163;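 active means mean inhibition of at least 70% across replicates, with every replicate also reaching that level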
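Test system: S100A4 monomer protein. Medium: HEPES buffer with Ca2+, pH 7.2. Reagent: fluorescent myosin IIA peptide, 5 nM. Compound dosing: single-point compound testing. Timing: 5 min between mix addition and reading. Benchmarks: DMSO neutral and TFP positive wells.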
SIRT5 block: blocks human SIRT5 desuccinylation of peptide; Q9NXA8; hit rate 1.1% among 330,000; inhibition, % at 15 µM; Purified SirT5, succinyl-peptide AMC, trypsin-coupled fluorescence; in the data active means inhibition above about 15%
ERAP1 HTS inh: ERAP1 (human) enzyme inhibition. recombinant ERAP1, Leu-AMC fluorescence, 60 min. inhibition, % at 10.7 µM. AID 652197. Q9NZ08. hit rate 0.15% among 340,000;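 active means mean replicate inhibition of at least 30%, or all replicates individually reaching that 30% level; inactive means mean below 30% and not every replicate reaching it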;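 further: 0% = neutral control wells and 100% = L-leucinethiol positive control wells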
E-sel inducer: induces E-selectin expression in human endothelial cells; P16581; HUVEC E-selectin immunofluorescence imaging; normalized: neutral wells 0, TNF-alpha wells 100; activation, % at 7.58 µM; hit rate 0.37% among 260,000;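 active means mean E-selectin-positive cell signal at least 10% of the positive control, reached in at least 60% of replicates, without over 20% cell loss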
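Test system – human umbilical vein endothelial cells (HUVEC), E-selectin induction · Input – 3,000 HUVEC seeded per well · Buffer or medium – EGM-2, gelatin · Compound dosing – single-point compound dose · Detection – immunofluorescence imaging · Measure – percent E-selectin-positive cells · Controls – TNF-alpha high, DMSO low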
MLL AF4-AF9 inh: blocks AF4 peptide binding to human AF9; P42568; AlphaScreen, biotin-AF4 peptide binding to FLAG-AF9; inhibition, % at 10 µM; hit rate 0.47% among 350,000;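 active means every replicate reaching a set inhibition limit, whatever the replicate mean, cut at about 25% in these data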;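 further: 0% = plate neutral control median and 100% = total signal loss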
Ecoli rRNA inh: inhibitors of bacterial rRNA selective over humanized ribosomes; GFP signal change (wild-type ribosome), % (no concentration beside the values); E. coli WT GFP vs humanized-ribosome RFP mutants, fluorescence, 24 h; active compounds read low; DMSO median 0, no signal -100; hit rate 1.6% among 350,000; AID 720706;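 active means significant combined selectivity score with lowered wild-type GFP, culture density cut under 30%, mutant RFP and density less affected; inactive means any of these conditions unmet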
* hit, by the source's call. Sampled rows, rich in hits. Any-hit rate of the full collection: about 3.4%.

COc1ccc(S(=O)(=O)NCC2CCCN(Cc3cccc(C(C)=O)c3)C2)cc1 (centres undefined) was read as S100A4 inh HTS 87*, SIRT5 block -1, ERAP1 HTS inh -3, MLL AF4-AF9 inh 1 and Ecoli rRNA inh -2.
`OCCOCCn1c(C(CO)Nc2nc(-c3ccccc3Br)cs2)nc2ccccc21` (centres undefined) gave S100A4 inh HTS 9, SIRT5 block 23*, ERAP1 HTS inh 6, E-sel inducer 0, MLL AF4-AF9 inh -4 and Ecoli rRNA inh -2.
`COCC(=O)N1CCCCN2[C@H](C1)[C@@H](c1ccc(-c3cccc(C)c3)cc1)[C@@H]2CO` gave S100A4 inh HTS -2, SIRT5 block 1, ERAP1 HTS inh 1, E-sel inducer 0, MLL AF4-AF9 inh -8 and Ecoli rRNA inh 0.
Screening O=C(N/N=C\c1ccc(F)cc1)c1ccc(F)cc1 returned S100A4 inh HTS -4, SIRT5 block -5, ERAP1 HTS inh 0, E-sel inducer 1, MLL AF4-AF9 inh -1 and Ecoli rRNA inh 6.
`O=C(C[C@H]1CC[C@@H]2[C@H](COC[C@H](O)CN2S(=O)(=O)c2ccccc2)O1)N1CCc2ccccc2C1` gave S100A4 inh HTS -1, SIRT5 block -2, ERAP1 HTS inh 0, E-sel inducer 0, MLL AF4-AF9 inh 0 and Ecoli rRNA inh -9.
Screening CCCCN1CC(N2CCN(Cc3ccccc3)CC2)CS1(=O)=O (centres undefined) returned S100A4 inh HTS -8, SIRT5 block -5, MLL AF4-AF9 inh 2 and Ecoli rRNA inh -32*.
Screening COc1cccc(Nc2nc(N)c([N+](=O)[O-])c(N3CCOCC3)n2)c1 returned S100A4 inh HTS -2, SIRT5 block 4, ERAP1 HTS inh 7, MLL AF4-AF9 inh 6 and Ecoli rRNA inh -29*.
O=C(O)C[C@H]1C=C[C@@H](NC(=O)CCN2CCCCC2)[C@@H](CO)O1 was read as S100A4 inh HTS 0, SIRT5 block -7, ERAP1 HTS inh 0, E-sel inducer 0, MLL AF4-AF9 inh -4 and Ecoli rRNA inh 5.
Screening C[C@@H]1CN([C@@H](C)CO)C(=O)c2cc(NS(=O)(=O)c3cccs3)ccc2O[C@@H](C)CCCCO[C@@H]1CN(C)Cc1ccc(C(F)(F)F)cc1 returned S100A4 inh HTS 0, SIRT5 block 19*, ERAP1 HTS inh 1, E-sel inducer 0, MLL AF4-AF9 inh 0 and Ecoli rRNA inh -4.
CO[C@@H]1CN(C)C(=O)c2cc(NC(=O)C3CC3)ccc2OC[C@@H](C)N(CC2CCOCC2)C[C@@H]1C was read as S100A4 inh HTS 2, SIRT5 block 0, ERAP1 HTS inh 3, E-sel inducer 0, MLL AF4-AF9 inh -11 and Ecoli rRNA inh 2.
`CCOC(=O)C1=CCC(c2ccc(CC)cc2)N(S(=O)(=O)c2ccc(C)cc2)C1` (centres undefined) gave S100A4 inh HTS -7, ERAP1 HTS inh 2, E-sel inducer 0, MLL AF4-AF9 inh -1 and Ecoli rRNA inh 13.
CO[C@@H]1CN(C)C(=O)c2cc(NS(=O)(=O)C3CCCCC3)ccc2OC[C@H](C)NC[C@@H]1C was read as S100A4 inh HTS 7, SIRT5 block 2 and MLL AF4-AF9 inh -1.
CCOC(=O)C1CCN(c2ncnc3nc[nH]c23)CC1 was read as S100A4 inh HTS -3, SIRT5 block 0, ERAP1 HTS inh 0, E-sel inducer 0, MLL AF4-AF9 inh -4 and Ecoli rRNA inh -7.
For C=CC(=C)CC(NC)c1ccccc1 (centres undefined) the results were S100A4 inh HTS -29, SIRT5 block -1, ERAP1 HTS inh 3, MLL AF4-AF9 inh 28* and Ecoli rRNA inh 22.
Screening C[C@H](CO)N1C[C@H](C)[C@H](CN(C)Cc2ccccc2)Oc2ncc(-c3cccc(F)c3)cc2C1=O returned S100A4 inh HTS 1, SIRT5 block -2, ERAP1 HTS inh -1, E-sel inducer 0, MLL AF4-AF9 inh 3 and Ecoli rRNA inh 3.
Screening CCN(CC)c1ccc(CNc2ccc3c(c2)ncn3CC)cc1 returned S100A4 inh HTS -10, SIRT5 block -4, ERAP1 HTS inh 7, MLL AF4-AF9 inh 45* and Ecoli rRNA inh 7.
For COc1cc(/C=C2\SC(=S)N(C(C(=O)O)c3ccccc3)C2=O)cc(OC)c1OC (centres undefined) the results were S100A4 inh HTS -1, SIRT5 block 16*, ERAP1 HTS inh 18 and Ecoli rRNA inh -26*.
For CCC(C)(C)C1CCC(=NNS(=O)(=O)c2ccc(C)c([N+](=O)[O-])c2)CC1 (centres undefined) the results were S100A4 inh HTS -7, SIRT5 block 18*, ERAP1 HTS inh -1, E-sel inducer -2, MLL AF4-AF9 inh -1 and Ecoli rRNA inh -22.
Screening COc1ccc(S(=O)(=O)Nc2ccc3c(c2)C(=O)N([C@H](C)CO)C[C@H](C)[C@H](CN(C)Cc2ccc(-c4ccccc4)cc2)O3)cc1 returned S100A4 inh HTS 42, SIRT5 block 0, ERAP1 HTS inh 3, E-sel inducer 1, MLL AF4-AF9 inh 0 and Ecoli rRNA inh 6.
O=C1Nc2ccccc2/C1=N/N=C/c1cccc(O)c1 was read as S100A4 inh HTS -1, SIRT5 block 3, ERAP1 HTS inh 4, MLL AF4-AF9 inh -31 and Ecoli rRNA inh 1.
Screening O=C(CN1CCOCC1)NCC[C@@H]1CC[C@H](NC(=O)Nc2ccc(C(F)(F)F)cc2)[C@@H](CO)O1 returned S100A4 inh HTS -9, SIRT5 block 2, ERAP1 HTS inh 0, E-sel inducer 0, MLL AF4-AF9 inh 0 and Ecoli rRNA inh 1.
`C[C@H](CO)N1C[C@H](C)[C@@H](CN(C)C(=O)Nc2cccc3ccccc23)OCCCC[C@H](C)Oc2ccc(NC(=O)Nc3ccc(F)cc3)cc2C1=O` gave S100A4 inh HTS -17, SIRT5 block 2, ERAP1 HTS inh 1, E-sel inducer 0, MLL AF4-AF9 inh -2 and Ecoli rRNA inh 0.
Screening CCCCCCCNC(=O)c1ccc(N2CCC3(CC2)OCCO3)c([N+](=O)[O-])c1 returned S100A4 inh HTS 4, SIRT5 block 5, ERAP1 HTS inh -3, E-sel inducer 1, MLL AF4-AF9 inh -3 and Ecoli rRNA inh -26*.
